In ChEMBL document CHEMBL1155664, “New carbazole alkaloids from Clausena anisata with antitumor promoting activity” (J Nat Prod, 2000):

How the values were obtained:
Assay type in all cases: cell-based
Raji [1] = experiment: Inhibition of 12-O-tetradecanoylphorbol-13-acetate-induced EBV-early antigen activation in human Raji cells assessed as EA activation at 0.32 nmol relative to 12-O-tetradecanoylphorbol-13-acetate; parameters: scale not given: the % may be the effect or the level left; details: human gammaherpesvirus 4
How it was run: (§1)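 Raji cells induced with TPA (32 pmol = 20 ng/mL) plus compound at 10, 100, 500 or 1000 mol ratio/TPA (0.32, 3.2, 16, 32 nmol). EBV early antigen activation expressed as % of the TPA-only positive control (100%), given with S.D. Results count only where Raji viability stays at or above 60% at 2 days.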

Raji [2] = experiment: Inhibition of 12-O-tetradecanoylphorbol-13-acetate-induced EBV-early antigen activation in human Raji cells assessed as EA activation at 32 nmol relative to 12-O-tetradecanoylphorbol-13-acetate; parameters: scale not given: the % may be the effect or the level left; details: human gammaherpesvirus 4; how it was run: as §1
[3] = Cytotoxicity against human Raji cells assessed as cell viability at 3.2 nmol by trypan blue assay; details: read-out: Activity
How it was run: (§2)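 Raji cells treated with compound together with TPA (32 pmol, 20 ng/mL) at mole ratios to TPA of 10, 100, 500 or 1000 (0.32, 3.2, 16, 32 nmol). Viability determined by trypan blue staining 2 days after treatment. At least 60% viability is needed for the EBV-EA result to be valid.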

[4] = Cytotoxicity against human Raji cells assessed as cell viability at 32 nmol by trypan blue assay; details: read-out: Activity; how it was run: as §2
[5] = Cytotoxicity against human Raji cells assessed as cell viability at 16 nmol by trypan blue assay; details: read-out: Activity; how it was run: as §2
[6] = Cytotoxicity against human Raji cells assessed as cell viability at 0.32 nmol by trypan blue assay; details: read-out: Activity; how it was run: as §2
Raji [7] = experiment: Inhibition of 12-O-tetradecanoylphorbol-13-acetate-induced EBV-early antigen activation in human Raji cells assessed as EA activation at 16 nmol relative to 12-O-tetradecanoylphorbol-13-acetate; parameters: scale not given: the % may be the effect or the level left; details: human gammaherpesvirus 4; how it was run: as §1
Raji [8] = experiment: Inhibition of 12-O-tetradecanoylphorbol-13-acetate-induced EBV-early antigen activation in human Raji cells assessed as EA activation at 3.2 nmol relative to 12-O-tetradecanoylphorbol-13-acetate; parameters: scale not given: the % may be the effect or the level left; details: human gammaherpesvirus 4; how it was run: as §1

| SMILES | Activity (Raji [1]) [%] | Activity (Raji [2]) [%] | viability at 3.2 nmol [3] [%] | viability at 32 nmol [4] [%] | viability at 16 nmol [5] [%] | viability at 0.32 nmol [6] [%] | Activity (Raji [7]) [%] | Activity (Raji [8]) [%] |
| --- | --- | --- | --- | --- | --- | --- | --- | --- |
| C=C(C)C1Cc2c(cc(OC)c3[nH]c4ccccc4c23)C(=O)O1 (configuration not stated) [CLAUSAMINE B] | 100 | 18.3 | > 80 | 60 | 70 | > 80 | 39.2 | 78.2 |
| COC(=O)c1cc(O)c2[nH]c3ccccc3c2c1 [CLAUSINE E] | 100 | 27.4 | > 80 | 60 | > 80 | > 80 | 42.4 | 74.6 |
| COC(=O)c1ccc2[nH]c3ccccc3c2c1 | 100 | 21.7 | > 80 | 60 | > 80 | > 80 | 46.3 | 81.4 |
| COc1cc2c(c3c1[nH]c1ccccc13)CC(C(C)(C)O)OC2=O (configuration not stated) [CLAUSAMINE C] | 92.3 | 12.4 | > 80 | 60 | 70 | > 80 | 27.2 | 72 |
| COC(=O)c1cc(OC)c2[nH]c3ccccc3c2c1CC=C(C)C [CLAUSAMINE] | 92.3 | 18.2 | > 80 | 60 | 70 | > 80 | 34.2 | 66 |
| O=Cc1cc(O)c2[nH]c3ccccc3c2c1 [O-DEMETHYLMURRAYANINE] | 100 | 25.2 | > 80 | 60 | > 80 | > 80 | 40.3 | 69.4 |
| C=C(C)C1Cc2c(cc(O)c3[nH]c4ccccc4c23)C(=O)O1 (configuration not stated) [CLAUSAMINE A] | 95.5 | 15.4 | > 80 | 60 | 70 | > 80 | 28.3 | 73.7 |
| COC(=O)c1cc(O)c2[nH]c3ccccc3c2c1CC=C(C)C [CLAUSINE F] | 94.6 | 20.2 | > 80 | 60 | > 80 | > 80 | 37.5 | 69.8 |
| COc1cc(C=O)c(CC=C(C)C)c2c1[nH]c1ccccc12 [EKEBERGININE] | 90.3 | 10.5 | > 80 | 60 | > 80 | > 80 | 22.4 | 63.5 |
